Source: PubChem BioAssay
M18AAP inhibitor: blocks P. falciparum M18 aspartyl aminopeptidase. AID 1822. actives 1.2% (n = 290,000). inhibition, % at 7.35 µM. recombinant PfM18AAP, H-Glu-NHMec fluorogenic cleavage;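 active means inhibition above the campaign mean inhibition over all tested compounds plus 3 SD, cut at about 28% in these data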
FAS-TE inh: FAS thioesterase (human) inhibition | actives 0.67% (n = 360,000) | recombinant FAS-TE, OMFH fluorogenic substrate, fluorescence endpoint | AID 602261 | P49327 | inhibition, % at 15 µM;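 active means compounds whose normalised, plate-corrected inhibition of enzyme fluorescence in the single-dose primary screen is 50% or more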
UCH37 DUB inh: human UCH37 deubiquitinating enzyme inhibition | actives 0.33% (n = 330,000) | inhibition, % (concentration not given with the values) | AID 588478 | purified proteasome/UCH37, Ub-AMC cleavage fluorescence;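 active means mean inhibition over replicate wells above about 20%, limit read from the data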
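Material: human UCH37 enzyme supplied as purified proteasome complex. Measure: % inhibition of Ub-AMC cleavage fluorescence. Medium: pH 7.4 Tris-HCl (50 mM) with ovalbumin, ATP-MgCl2, DTT. Times: 30 min preincubation with enzyme, 25 min cleavage at room temperature. Detection: AMC fluorescence intensity at 355/460 nm.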
ALR inh: human ALR oxidase inhibition via reduced H2O2; P55789; AID 485317; purified ALR, DTT oxidation, H2O2 HRP-luminol luminescence; actives 3.8% (n = 290,000); inhibition, % (no concentration beside the values);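 active means mean replicate inhibition above about 79%, with every replicate also reaching it, limit read from the data; inconclusive means only one of the two criteria met; inactive means mean below limit and not every replicate reaching it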
Target sequence (P55789 whole entry, looked up): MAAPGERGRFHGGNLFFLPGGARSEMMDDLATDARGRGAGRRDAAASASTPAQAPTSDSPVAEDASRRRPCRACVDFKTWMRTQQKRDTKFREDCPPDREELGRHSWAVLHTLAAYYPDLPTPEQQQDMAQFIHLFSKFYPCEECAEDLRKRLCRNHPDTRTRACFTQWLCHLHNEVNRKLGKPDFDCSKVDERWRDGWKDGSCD
Rtt109 HAT inh: inhibitors of Candida albicans Rtt109/Vps75 histone acetyltransferase; inhibition, % at 34.9 µM; actives 0.16% (n = 330,000); Q5AAJ8; purified Rtt109/Vps75, ThioGlo CoA-SH fluorescence, 4 h; AID 540336;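 active means inhibition of at least 50% in every replicate; inconclusive means best replicate reaches 50% inhibition but some replicates fall short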
Target sequence (Q5AAJ8 whole entry, looked up): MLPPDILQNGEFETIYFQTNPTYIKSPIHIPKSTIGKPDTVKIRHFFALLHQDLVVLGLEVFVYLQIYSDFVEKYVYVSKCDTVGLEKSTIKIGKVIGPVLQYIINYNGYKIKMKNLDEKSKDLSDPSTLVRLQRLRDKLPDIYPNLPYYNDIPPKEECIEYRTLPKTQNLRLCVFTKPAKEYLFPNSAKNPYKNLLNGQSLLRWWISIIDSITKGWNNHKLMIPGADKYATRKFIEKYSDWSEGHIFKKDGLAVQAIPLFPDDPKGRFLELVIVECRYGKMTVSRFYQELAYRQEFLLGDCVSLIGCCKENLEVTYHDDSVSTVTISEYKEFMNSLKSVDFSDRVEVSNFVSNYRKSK
HDAC3 inh: blocks human histone deacetylase 3 | O15379 | recombinant HDAC3, fluorogenic peptide/trypsin coupled, fluorescence | inhibition, % at 8.3 µM | actives 0.15% (n = 320,000); in the data active means inhibition above about 26%, passing the limit was not always enough; inconclusive means no clear call, values can overlap the other calls
FAS-TE inh conf: FAS thioesterase (human) inhibition, confirmation; recombinant FAS-TE, OMFH fluorogenic substrate, fluorescence; shares compounds with FAS-TE inh; actives 45% (n = 2,300); AID 624325; inhibition, % at 15 µM;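 active means compounds inhibiting the enzyme by at least 50% at 15 µM in any one of the replicates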
Each line names hits and unclear results; the compound was inactive in the other large screens (follow-up assays come after a bar, where shown). Most compounds without a hit are left out; they make up all but 4.6% or so of the library.

CC(C)(C)C=NNC(=O)C1CC1	none (no result: M18AAP inhibitor, FAS-TE inh, ALR inh, Rtt109 HAT inh, HDAC3 inh)
O=C(COc1ccccc1)Nc1nc(-c2ccc(S(=O)(=O)N3CCOCC3)cc2)cs1	FAS-TE inh 86 | FAS-TE inh conf 58
CCOC(=O)C=c1sc(=Cc2ccc(C(F)(F)F)cc2)c(=O)n1CC(=O)NCc1ccco1	none (no result: M18AAP inhibitor, FAS-TE inh, ALR inh, Rtt109 HAT inh, HDAC3 inh)
CCCCN(C(=O)CCC(=O)O)C1CC(=O)N(c2ccc(OCCC)cc2)C1=O (stereo unspecified)	none
Cc1cc(C)nc(NCC(O)COc2ccccc2C)n1 (stereo unspecified)	none
O=[N+]([O-])c1cc(-c2nnc(Nc3ccccc3)c3ccccc23)ccc1N1CCOCC1	FAS-TE inh 63 | FAS-TE inh conf inactive
Cn1c(-c2cccc([N+](=O)[O-])c2)cnc1NCc1cccc([N+](=O)[O-])c1	FAS-TE inh 55 | FAS-TE inh conf inactive
CS(=O)(=O)c1ccc(C(=O)Nc2ccc(-c3nc4ccccc4[nH]3)cc2)cc1	none
COc1cc(N(C)C)c([N+](=O)[O-])cc1C(=O)NC(C)CNc1ccc([N+](=O)[O-])cc1Cl (stereo unspecified)	FAS-TE inh 70 | FAS-TE inh conf 59
N#CC(=NNc1ccc(S(=O)(=O)N2CCc3ccccc32)cc1)C(N)=S	none (no result: M18AAP inhibitor, FAS-TE inh, ALR inh, Rtt109 HAT inh, HDAC3 inh)
Cc1cccc(COC[C@H](CC(C)C)N2CCN(C(=O)c3ccc(C(C)(C)C)cc3)CCC2=O)c1	FAS-TE inh 54.3 (no result: M18AAP inhibitor, UCH37 DUB inh, ALR inh, Rtt109 HAT inh, HDAC3 inh) | FAS-TE inh conf 44.7
COc1ccccc1-c1cc(SC)c(C#N)c(=O)o1	FAS-TE inh 55 (no result: UCH37 DUB inh) | FAS-TE inh conf 47
COc1ccc2c(c1)OC[C@H]1[C@H]2N2C(=O)CN(Cc3ccc(F)cc3)C(=O)[C@@]2(C)[C@H]1c1ccccc1	FAS-TE inh 61 (no result: M18AAP inhibitor) | FAS-TE inh conf inactive
CCc1ccc(NC(=O)C(=O)NN=C(C)CC(=O)NCCOC)cc1	none (no result: M18AAP inhibitor, FAS-TE inh, ALR inh, Rtt109 HAT inh, HDAC3 inh)
COc1ccc(-c2cc(C(=O)Nc3nc4ccccc4s3)c3ccccc3n2)cc1OC	FAS-TE inh 82 | FAS-TE inh conf inactive
COc1ccc(N2C(=O)N3[C@H](c4ccc(Cl)cc4)[C@@H]4C(=O)N(C5CCCCC5)C(=O)[C@@H]4[C@]3(Cc3ccc(Cl)cc3)C2=O)cc1	FAS-TE inh 87.9 | FAS-TE inh conf inactive
O=C(C[n+]1ccccc1)NN=Cc1ccco1	none (no result: M18AAP inhibitor, FAS-TE inh, ALR inh, Rtt109 HAT inh, HDAC3 inh)
Cc1cccc(NC(=O)CNC(=O)COC(=O)c2ccc(C(C)(C)C)cc2)c1C	FAS-TE inh 64 (no result: M18AAP inhibitor) | FAS-TE inh conf 51
Clc1ccccc1CN1CCN(N=Cc2ccncc2)CC1	none (no result: M18AAP inhibitor, FAS-TE inh, ALR inh, Rtt109 HAT inh, HDAC3 inh)
CN1CCN(c2ccc([N+](=O)[O-])cc2/C=N/NC(=O)c2ccc(F)cc2)CC1	FAS-TE inh 52 (no result: UCH37 DUB inh, ALR inh, HDAC3 inh) | FAS-TE inh conf 51
S=c1[nH]nc(-c2ccccc2Cl)n1N=C/C=C/c1ccco1	none (no result: M18AAP inhibitor, FAS-TE inh, ALR inh, Rtt109 HAT inh, HDAC3 inh)
CC1=C(C(=O)Nc2ccccc2)C(c2ccco2)C(C#N)=C(SCC(=O)Nc2cccc(C)c2C)N1 (stereo unspecified)	none
COc1ccc(NCC(=O)NN=C(C)c2cc3ccccc3o2)cc1	none (no result: M18AAP inhibitor, FAS-TE inh, ALR inh, Rtt109 HAT inh, HDAC3 inh)
CN1/C(=C/c2cccc[n+]2C)Sc2ccccc21	none
CC(C)C[C@H]1C(=O)N2CCC[C@H]2[C@]2(O)O[C@](NC(=O)[C@@H]3C=C4c5cccc6[nH]c(Br)c(c56)CC4N(C)C3)(C(C)C)C(=O)N12 (stereo partly specified)	FAS-TE inh 76 | FAS-TE inh conf inactive
CC(C)OCCCn1c(NN)nc2ccccc2c1=O	none
